A selection: hits, their analogues and other compounds. The true share with any hit is near 2.9%.
CHO-K1 Ca PAM: nonselective activator or artifact in parental CHO-K1 calcium assay; ATP EC20, Fluo-8 calcium fluorescence; 0% at ATP EC20, 100% at ATP max; activation, % at 3 µM; hit rate 0.02% among 360,000; AID 602247;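 active = activation above the run cutoff, the mean activation of all test compounds plus 3 SD, cut at about 40% in these data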;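 also: peak over basal fluorescence ratio in a 140 s read after ATP addition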
OX1R antag-1: antagonists of human orexin 1 receptor (OX1R); inhibition, % at 6.6 µM; O43613; OX1R-expressing cells, FRET antagonist read-out; hit rate 1.8% among 330,000; in the data active = inhibition mostly above about 38%, no sharp cut-off; inactive = mostly below about 40%;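 also: 0% = agonist challenge alone and 100% = reference antagonist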
Target sequence (O43613 whole entry, looked up): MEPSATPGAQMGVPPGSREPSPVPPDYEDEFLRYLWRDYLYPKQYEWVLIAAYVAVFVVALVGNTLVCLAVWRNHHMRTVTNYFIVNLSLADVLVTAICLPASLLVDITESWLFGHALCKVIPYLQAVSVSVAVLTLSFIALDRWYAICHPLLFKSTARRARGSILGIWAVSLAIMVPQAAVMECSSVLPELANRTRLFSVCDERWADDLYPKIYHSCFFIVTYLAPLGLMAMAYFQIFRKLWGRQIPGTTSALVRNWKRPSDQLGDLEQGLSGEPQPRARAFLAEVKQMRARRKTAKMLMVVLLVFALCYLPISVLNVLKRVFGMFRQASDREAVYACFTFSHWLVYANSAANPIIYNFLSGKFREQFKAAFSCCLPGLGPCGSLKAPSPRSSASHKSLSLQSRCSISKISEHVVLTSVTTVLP
CHO parental Ca: signal in parental CHO cells, OX1R antagonist counter-screen; parental CHO-K1, ATP-induced calcium, Fluo-8 fluorescence; inhibition, % at 5.6 µM; hit rate 0.63% among 330,000; AID 463079;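 active = inhibition above that plate's mean sample inhibition plus 3 SD, cut at about 26% in these data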;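 also: 0% = ATP-challenged DMSO wells and 100% = DMSO wells without ATP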
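Assay system: parental CHO cells; Read-out basis: percent inhibition of ATP-evoked calcium rise, normalized to controls; Benchmarks: ATP and no-ATP DMSO wells; Compound dosing: single nominal dose of 5.6 µM per compound; Signal: Fluo-8 calcium dye fluorescence; Also added: ATP as calcium-mobilizing challenge; Repeats: singlicate.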
CHO-K1 Ca antag: M1 antagonist counterscreen hit in parental CHO-K1 cells. ATP-induced calcium, Fluo-8 fluorescence. inhibition, % at 3 µM. hit rate 0.6% among 360,000. AID 602250;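 active = inhibition above a per-plate cutoff, the plate's mean sample inhibition plus 3 SD, cut at about 24% in these data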;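 also: 0% = DMSO plus EC80 ATP and 100% = DMSO alone without ATP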
M1 ag parental: nonselective activator or artifact in parental CHO-K1 cells; activation, % at 3 µM; AID 602248; hit rate 0.48% among 360,000; Fluo-8 calcium fluorescence; scaled to maximal ATP response, vehicle zero; in the data active = activation above about 15%;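 also: untransfected CHO-K1 host cells lacking M1 receptor as counterscreen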
OX1R antag-2: blocks the human orexin 1 receptor. O43613. CHO/OX1R cells, Fluo-8 calcium fluorescence, orexin A. inhibition, % at 5 µM. hit rate 0.43% among 330,000;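 active = inhibition above its plate's threshold, mean inhibition of all tested compounds on the plate plus 3 SD, cut at about 37% in these data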;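 also: 0% = orexin A challenge wells and 100% = SB-334867-A antagonist wells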
OX1R HTRF confirm: confirmation of human orexin 1 receptor antagonists, HTRF format; OX1R-expressing cells, HTRF antagonist assay; hit rate 49% among 1,800; shares compounds with OX1R antag-1; inhibition, % at 6.6 µM; in the data active = inhibition above about 55%;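 also: CHO cells expressing OX1R stimulated with orexin A at about EC80; 0% = agonist challenge alone and 100% = reference antagonist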
CHO-K1 HTRF: counter-screen for OX1R antagonists: effect in parental CHO-K1 cells | shares compounds with OX1R antag-1 | HTRF counterscreen | inhibition, % at 6.6 µM | hit rate 48% among 1,800 | AID 493232; in the data active = inhibition above about 17%;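 also: 0% = agonist challenge with vehicle and 100% = vehicle alone without agonist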
The depositor's hits bear a star; x = not tested or not shown.

SMILES	CHO-K1 Ca PAM	OX1R antag-1	CHO parental Ca	CHO-K1 Ca antag	M1 ag parental	OX1R antag-2	OX1R HTRF confirm	CHO-K1 HTRF
CCc1nc2ccc(C(=O)Nc3cccc(C(C)=O)c3)cc2nc1CC	6	81*	-19	-1	2	1	33	5
CC(C)Cn1c(N)c(C(=O)COC(=O)c2ccc([N+](=O)[O-])o2)c(=O)n(C)c1=O	18	81*	-11	-12	10	-18	30	24*
Cc1ccc(OCc2cc(C(=O)NC3CCCCC3)no2)cn1	-21	24	14	17	10	-16	x	x
Cc1cc(=O)oc2cc(OCC(=O)Nc3ccc(S(=O)(=O)N(C)C)cc3)ccc12	0	0	-10	-4	0	-8	x	x
O=C(CCl)NC1(C(F)(F)F)C(=O)Nc2c1c(=O)[nH]c(=O)n2-c1ccccc1 (stereo not drawn)	9	0	0	-6	1	-8	x	x
Cc1ccc(NC(=O)c2oc3ccccc3c2C)nc1	12	84*	-12	-10	0	14	79*	3
COc1ccc(N(CC(=O)Nc2cccc(N(C)S(C)(=O)=O)c2)S(=O)(=O)c2ccc(F)cc2)cc1	4	32	-1	-10	5	4	x	x
O=C1c2cccc3cccc(c23)C(=O)N1/N=C/c1ccc(O)cc1O	9	99*	-1	12	0	-7	41	64*
Cc1ccc2nc3c(cc(C(=O)NCC4CCCO4)c(=N)n3CC3CCCO3)c(=O)n2c1 (stereo not drawn)	6	140*	-10	-7	0	-14	49	72*
CC(CC1C(C#N)=C(N)SC(N)=C1C#N)c1ccccc1 (stereo not drawn)	5	88*	9	-10	14	8	24	2
Cc1ccc(N2C(=O)c3ccc(C(=O)NCCN4CCOCC4)cc3C2=O)cc1	17	82*	-6	0	0	-12	51	44*
Cc1ccsc1C(=O)OCC(=O)Nc1nnc(-c2ccccc2)o1	1	78*	-19	2	1	-11	38	-7
COCCCNC(=O)/C(C#N)=C/c1c(N2CCN(c3ccccc3)CC2)nc2ccccn2c1=O	-15	27	-14	-5	5	-30	x	x
O=[N+]([O-])c1ccc(NN=Cc2cccc3ccccc23)cc1	14	x	x	-10	1	x	x	x
CC(=O)Nc1ccc2c(c1)C(=O)c1ccccc1C2=O	-4	102*	0	6	0	-6	70*	39*
O=C1[C@H]2C(c3ccccc3)=NN(c3ccccc3)[C@H]2C(=O)N1c1ccccc1	6	11	-18	-7	-1	-8	x	x
CCOc1ccc2c(c1)S/C(=C\c1cccs1)C(=O)N2	18	81*	-13	-18	1	8	72*	5
O=C(c1cc(COc2cccc3cccnc23)on1)N1CCC[C@H]1CO	7	x	x	10	1	x	x	x
COc1cc(/C=N/Nc2nncn2N)ccc1OCc1c(C)no[n+]1[O-]	14	89*	-7	-17	2	-22	19	18*
O=C(Nc1ccc2nc(-c3ccco3)c(-c3ccco3)nc2c1)NC1CC1	10	x	x	-7	0	x	x	x
Cc1ccc(S(=O)(=O)N2[C@@H](c3ccccc3)C(C(=O)O)=CC[C@H]2c2ccc(Cl)cc2)cc1	-19	78*	-12	7	1	14	53	1
C[C@@H]1CN([C@H](C)CO)C(=O)CCCn2nncc2CO[C@@H]1CN(C)S(=O)(=O)c1cccs1	12	x	x	9	0	x	x	x
CNc1ccc(C(=O)c2ccccc2C(=O)O)cc1[N+](=O)[O-]	-7	80*	1	-6	0	-21	25	36*
COc1cc(OC)c(OC)cc1CN1CCN(c2ccccc2OC)CC1	9	5	-22	-15	0	-26	x	x
CSc1cccc(NC(=O)/C=C/c2cccc(Cl)c2)c1	-9	78*	-11	11	1	-1	71*	15
SMILES	CHO-K1 Ca PAM	OX1R antag-1	CHO parental Ca	CHO-K1 Ca antag	M1 ag parental	OX1R antag-2	OX1R HTRF confirm	CHO-K1 HTRF
CCOC(=O)c1ccccc1NC(=O)CSc1nc(N)cc(=O)[nH]1	8	10	-6	-16	0	-27	x	x
CCC(=O)N1CCC(C)(C(=O)Nc2ccc3c(c2)OCO3)C1 (stereo not drawn)	-10	x	x	-7	0	x	x	x
Cn1cc([N+](=O)[O-])c(C(=O)NNC(=O)c2ccc([N+](=O)[O-])cc2)n1	1	98*	-14	-12	0	-1	43	53*
COc1cccc(NC(=O)Nc2ccc3c(c2)N(C)C(=O)CS3)c1	0	82*	13	21	15	3	28	11
Cc1cc(C)n2ncc(-c3cccc(Br)c3)c2n1	-2	24	-27	-14	0	-46	x	x
O=C(CNC(=O)c1ccccc1)N/N=C/c1ccc([N+](=O)[O-])o1	19	98*	-12	-2	2	-5	50	75*
COc1ccccc1-c1cnc(C(O)c2ccc(F)c(F)c2)[nH]1 (stereo not drawn)	29	x	x	-12	1	x	x	x
Cc1ccc(NC(=O)CN2C(=O)C3CC=C(Cl)CC3C2=O)cc1 (stereo not drawn)	9	41	1	-9	0	-8	x	x
Cc1ccc2c(c1)c1nc3ccccc3nc1n2C	17	94*	-17	-7	0	10	91*	5
Nc1nnc(SCC(=O)NNC(=O)c2ccc(F)cc2)s1	-17	2	-3	-4	0	-11	x	x
O=C(Nc1cccc2c1CCCC2)c1ccco1	10	11	-6	-23	0	-6	x	x
O=C(NN1C(=O)/C(=C/c2ccc(O)c([N+](=O)[O-])c2)SC1=S)c1ccccc1Cl	17	112*	-15	-6	4	-29	55*	17*
CCC(=O)N1CCC1(C)C(=O)NCc1ccccc1SC (stereo not drawn)	21	x	x	-8	0	x	x	x
COCCCn1c(=N)c(C(N)=S)cc2c(=O)n3cccc(C)c3nc21	0	82*	-28	-7	1	-10	39	49*
O=[n+]1c2c(n([O-])c3cc(F)c(F)cc31)CCCC2	6	129*	-11	4	0	-15	39	77*
Nc1c([N+](=O)[O-])cc(-c2cnc[nH]2)cc1[N+](=O)[O-]	10	102*	7	-9	0	3	61*	102*
